Source: PubChem BioAssay
In the library only some 2.1% were active in any assay of this set; here they are far more common.
dFosB act – enhances mouse delta FosB homodimer DNA binding; 340,000 tested, 0.99% active; AID 493131; activation, % at 25 µM; purified delta FosB, TAMRA-CDK5 oligo fluorescence polarization; percent of positive-control signal above neutral wells; P13346;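 active = mean activation above about 17%, with every replicate also reaching it, limit read from the data, passing the limit was not always enough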
PKA-R1A activ – activators of PKA-R1A complex | 340,000 tested, 0.083% active | activation, % at 11.4 µM | PKA-R1A dissociation, Cy5-IP20 fluorescence polarization; scaled: DMSO 0%, 113 µM cGMP 100%;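 active = percent activation above the mean of all tested compounds plus 3 SD, cut at about 19% in these data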;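 note: higher means more PKAc released from R1A so a rise in polarization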
CDK5 p35 inh – blocks human CDK5/p35 kinase activity; AID 488839; Q00535+Q15078; Recombinant CDK5/p35, ADP-Glo luminescence, 60 min; inhibition, % at 10 µM; 330,000 tested, 0.01% active;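 active = highest replicate inhibition of at least 50% and at least 75% of replicates reaching 50%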
SR-BI HDL uptake – inhibitors of mouse SR-BI mediated HDL lipid uptake; 320,000 tested, 0.96% active; inhibition, % at 12.5 µM; ldlA[mSR-BI] CHO cells, DiI-HDL uptake fluorescence, 3 h; Q61009;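 active = mean replicate inhibition of at least 70% and a set share of replicates each scoring 70 or more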
PKA-R2B act – activates the human PKA-R2B holoenzyme complex; P22694+P31323; PKA-R2B holoenzyme dissociation, Cy5-IP20 fluorescence polarization; R2B truncated from residue 108, S112A mutant; 0% DMSO only, 100% 113 µM cGMP; activation, % at 11.4 µM; 340,000 tested, 0.079% active;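 active = activation above a cutoff set at the mean over all compounds plus 3 SD, cut at about 18% in these data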;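 note: higher means more holoenzyme dissociation and a rise in polarization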
Target sequence (P31323 whole entry, looked up, other chains not shown, the tested form may be a part): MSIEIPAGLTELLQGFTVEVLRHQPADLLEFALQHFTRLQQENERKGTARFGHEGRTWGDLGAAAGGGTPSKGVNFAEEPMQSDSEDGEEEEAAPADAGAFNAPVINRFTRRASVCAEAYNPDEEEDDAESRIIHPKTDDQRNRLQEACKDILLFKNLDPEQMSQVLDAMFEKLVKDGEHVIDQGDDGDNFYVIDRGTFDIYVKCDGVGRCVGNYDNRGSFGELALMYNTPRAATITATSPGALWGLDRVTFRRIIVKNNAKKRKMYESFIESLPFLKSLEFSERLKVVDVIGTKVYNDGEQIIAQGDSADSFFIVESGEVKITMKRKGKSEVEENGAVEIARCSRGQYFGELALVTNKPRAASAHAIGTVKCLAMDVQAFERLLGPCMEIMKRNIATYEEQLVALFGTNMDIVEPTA
SR-BI DiI-HDL act – SR-BI HDL lipid transfer activation. CHO ldlA[mSR-BI] cells, DiI-HDL uptake fluorescence, 3 h; 100 = double the neutral-control signal. activation, % at 12.5 µM. 320,000 tested, 0.096% active. AID 504775;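 active = mean replicate activation of at least 60% and every replicate at or above 60%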
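Test system: SR-BI-overexpressing, LDLR-lacking CHO cells; Also added: labelled HDL, 10 µg/mL; Measured by: bottom-read cell fluorescence after medium removal, ex 550/em 595 nm; Timing: 3 h uptake period with compound, 37 °C; Buffer or medium: F12, 0.5% BSA, 25 mM HEPES; Doses: single compound concentration, delivered by pin transfer.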
R2B FP artifact – fluorescence polarization artifact in PKA-R2B activator counter-screen | shares compounds with PKA-R2B act | FP artifact counterscreen | activation, % at 11.4 µM | 270 tested, 6% active | AID 504796; in the data active = activation above about 20%;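 note: Cy5 labelled IP20 peptide probe with compound but no PKA protein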
PKA-R2B act conf – PKA-R2B complex activation, confirmation; 270 tested, 9% active; shares compounds with PKA-R2B act; activation, % at 11.4 µM; fluorescence polarization; in the data active = activation above about 19%
Target sequence (P31323 whole entry, looked up): as the sequence (P31323 whole entry, looked up, other chains not shown, the tested form may be a part) above
Each line names hits and unclear results; the compound was inactive in the other large screens (follow-up assays come after a bar, where shown).

O=C(Nc1ccc(C(=O)O)cc1)/C(=C\c1ccco1)NC(=O)c1ccc(Br)cc1	PKA-R2B act 24 (no result: dFosB act, CDK5 p35 inh, SR-BI HDL uptake, SR-BI DiI-HDL act) | R2B FP artifact inactive | PKA-R2B act conf inactive
COc1cc(NC(=O)Cc2ccc(Cl)cc2)ccc1NC(=O)c1ccco1	none
COC(=O)Cc1cc(=O)n2[nH]cnc2n1	PKA-R2B act 18.7 | R2B FP artifact inactive | PKA-R2B act conf inactive
CC(C)Oc1ccc(C(=O)OCC(=O)N2CCCc3ccccc32)cc1	none
CC1(C)CC(NC(=O)Cc2ccccc2)CC(C)(C)N1	none
COc1ccc(S(=O)(=O)N2CCC(C(=O)Nc3c(F)cccc3F)CC2)cc1	PKA-R2B act 21 | R2B FP artifact inactive | PKA-R2B act conf inactive
CCOc1ccc(N(C)S(=O)(=O)c2c[nH]c(C(=O)OC)c2)cc1	PKA-R2B act 20 | R2B FP artifact inactive | PKA-R2B act conf inactive
CC1CCN(C(=O)CSc2nc3c(c(=O)n2C)SCC3)CC1	PKA-R2B act 24 | R2B FP artifact inactive | PKA-R2B act conf inactive
CCCCNC(=O)c1cc2c(-c3ccc(Cl)cc3)nn(C)c2s1	none
COc1ccc(NC(=O)Nc2ccc3c(c2)C(=O)N([C@H](C)CO)C[C@H](C)[C@@H](CN(C)C(=O)Nc2ccc(C(F)(F)F)cc2)O3)cc1	PKA-R2B act 18.9 | R2B FP artifact inactive | PKA-R2B act conf inactive
COCCCNc1nc(N)c([N+](=O)[O-])c(Nc2cc(OC)ccc2OC)n1	none (no result: PKA-R1A activ, PKA-R2B act)
O=C(CCN1C(=O)c2ccc(Br)cc2C1=O)NC1CCCCC1	none
Cc1cc(C(C)(C)C)cc(S(=O)(=O)Nc2ccc(O)c(C(=O)O)c2)c1C	none
COc1ccc(OC)c(-c2nnc3n2N=C(c2ccc(OC)c(OC4CCOC4)c2)CS3)c1 (configuration not stated)	PKA-R2B act 18.6 | R2B FP artifact inactive | PKA-R2B act conf inactive
CN(C)CCCn1cnc2c(c1=N)C(c1ccccc1)c1ccc3ccccc3c1O2 (configuration not stated)	PKA-R2B act 22 | R2B FP artifact inactive | PKA-R2B act conf inactive
OC(CCCN1CCC(O)(c2ccc(Cl)cc2)CC1)c1ccc(F)cc1 (configuration not stated)	PKA-R2B act 18.6 | R2B FP artifact inactive | PKA-R2B act conf inactive
COCCn1c(=NC(=O)c2nc3ccccc3s2)sc2cc(S(C)(=O)=O)ccc21	none
CC(C)(C)C(=O)Nc1nc(C2CCCN2S(=O)(=O)c2ccc(Cl)cc2)cs1 (configuration not stated)	PKA-R2B act 19 | R2B FP artifact inactive | PKA-R2B act conf inactive
CCCC(C)C(=O)Nc1ncc(S(=O)(=O)c2ccc([N+](=O)[O-])cc2)s1 (configuration not stated)	none
CC(=O)N1CCN(c2ccc(NC(=O)C(C)Oc3ccc(Cl)cc3Cl)cc2)CC1 (configuration not stated)	PKA-R2B act 19 | R2B FP artifact inactive | PKA-R2B act conf inactive
Clc1cccc(N/N=C/c2ccc(N3CCOCC3)s2)c1	PKA-R2B act 21.3 | R2B FP artifact inactive | PKA-R2B act conf inactive
Cn1c(/C(C#N)=C(\O)c2ccc(S(=O)(=O)N3CCCCC3)cc2)nc2ccccc21	PKA-R2B act 19 | R2B FP artifact inactive | PKA-R2B act conf inactive
COc1cc2cc(CN(Cc3ccc4c(c3)OCO4)C(=O)c3ccco3)c(=O)[nH]c2cc1OC	PKA-R2B act 20.9 | R2B FP artifact inactive | PKA-R2B act conf inactive
O=C(Nc1cc(Cl)ccc1N1CCOCC1)c1ccc(N2CCCCC2)c([N+](=O)[O-])c1	none
Cc1ccc(NC(=O)CSCC(=O)N(C)CC(=O)Nc2ccccc2C(F)(F)F)cc1	none
